Data set [1] has as its system HeLa. The data set can be described thus: Antiproliferative activity against human HeLa cells after 72 hrs by (3-(4,5-dimethylthiazol-2-yl)-2,5-diphenyltetrazolium bromide test. The class given is functional, cell-based.
The subject of another data set is A549. The data set can be described thus: Antiproliferative activity against human A549 cells after 72 hrs by (3-(4,5-dimethylthiazol-2-yl)-2,5-diphenyltetrazolium bromide test. The class given is functional, cell-based. Conditions: A549, 72 h.
Data set [2] in a line: Antiproliferative activity against human HL60 cells after 72 hrs by (3-(4,5-dimethylthiazol-2-yl)-2,5-diphenyltetrazolium bromide test. The class given is functional, cell-based. Conditions: HL-60, 72 h. The gist of the method:
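Jurkat, RS4;11 and HL-60 cells grown in RPMI-1640; MCF-7, A549, HeLa and HT-29 cells grown in DMEM; both media with 10% FBS and penicillin/streptomycin. 8 × 10^3 cells per well were preincubated 18 h at 37 °C, 5% CO2, then exposed 72 h to a concentration range (DMSO ≤0.25%). Read-out was MTT; IC50 was taken against cells given the maximum DMSO. Mean ± SE of at least three experiments.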

Data set [3] has as its system HUVEC. Kind of data set: Cytotoxicity against human HUVEC cells after 72 hrs by MTT assay. The data set is classed as cell-based. In short, it runs like this:
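HUVECs were isolated from umbilical cord veins, kept in M200 with low-serum growth supplement and used at passages 1–6. […] Mean ± SEM of three separate experiments.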
A general note: Formazan colour is commonly taken as a measure of viable cells.

In a further data set the target is Tubulin (Bos taurus, UniProt Q6B856+Q862L2+Q862F3). Kind of data set: Inhibition of bovine brain tubulin assembly after 20 mins incubation by spectrophotometric analysis. The gist of the method:
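Bovine brain tubulin (10 μM) was preincubated with varying compound concentrations in glutamate buffer at 30 °C, then chilled to 0 °C. GTP was added to 0.4 mM final and the mixture warmed to 30 °C in cuvettes.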

The subject of the next data set is Jurkat. Kind of data set: Induction of cell cycle arrest in human Jurkat cells assessed as cell arrest at G2/M phase after 24 hrs by propidium iodide based flow cytometric analysis. The data set is classed as functional. In short, it runs like this:
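HeLa or Jurkat cells (5 × 10^5) treated 24 h. Cells fixed in ice-cold 70% ethanol, lysed with RNase A and 0.1% Triton X-100, and stained with propidium iodide. DNA content analyzed by flow cytometry to give cell-cycle phase distribution.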

Data set [4] has as its system HeLa. The data set can be described thus: Induction of apoptosis in human HeLa cells assessed as caspase 3 activation at 100 to […] by Western blot analysis. The class given is functional, cell-based. The following applies: TDE = time-dependent effect. The gist of the method: (§1)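 HeLa lysates prepared after the indicated times. 10 μg protein separated by SDS-PAGE on PVDF blots. Primary antibodies (2 h, room temperature) against PARP, caspase-3, cleaved caspase-9, Bcl-2 and Mcl-1, then peroxidase secondary with ECL detection. β-Actin reprobe used as loading control.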
(In western blotting, separated proteins are transferred to a membrane and probed.)

The subject of data set [5] is HeLa. The data set can be described thus: Induction of apoptosis in human HeLa cells assessed as caspase 3 activation after 24 to 48 hrs by Western blot analysis. The data set is classed as functional, cell-based. The gist of the method:
as §1

Data set [6] deals with Mus musculus. Kind of data set: In vivo antitumor activity against mouse BNL 1ME A.7R.1 cells allografted in Balb/c mouse assessed as reduction in tumor growth at 10 mg/kg, ip up to 8 days relative to vehicle treated control. Set-up: dose 10 mg/kg. The data set is classed as functional, organism-based. In short, it runs like this: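 Male Balb/c mice (8 weeks old) implanted s.c. in the dorsal region with 10^7 BNL 1ME A.7R.1 cells in PBS. Dosed i.p. daily from the second day at 5 or 10 mg/kg, in vehicle of 0.9% NaCl with 5% PEG 400 and 0.5% Tween 80 (7 μL/g). Tumors measured daily with calipers for 7 days, volume = AB²/2. Five mice per group.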

Data set [7] relates to Mus musculus. Kind of data set: In vivo antitumor activity against mouse BNL 1ME A.7R.1 cells allografted in Balb/c mouse assessed as reduction in tumor growth at 5 mg/kg, ip up to 8 days relative to vehicle treated control. The class given is functional, organism-based. Set-up: dose 5 mg/kg. In short, it runs like this: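 Male Balb/c mice, 8 weeks old, received 10^7 BNL 1ME A.7R.1 cells in 200 μL PBS subcutaneously in the dorsal region. Mice were randomised into groups of 5 and dosed ip daily from day 2. Vehicle was 0.9% NaCl with 5% PEG 400 and 0.5% Tween 80, at 7 μL/g. Tumours were measured daily by caliper for 7 days; V = AB²/2.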

The subject of data set [8] is HUVEC. Kind of data set: Antivascular activity in HUVEC assessed as inhibition of endothelial cell migration to tumor site at 25 nM after 6 hrs by wound-healing assay. The data set is classed as functional, cell-based. Conditions: Homo sapiens. In short, it runs like this: (§2)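 Scratch assay: confluent HUVEC monolayer on 0.1% collagen I wounded with a pipette tip and washed with PBS. Cells treated with compound and photographed at set times. Wound width measured in four areas and compared with the initial width to give gap closure. Three independent experiments.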

The subject of data set [9] is HUVEC. The data set can be described thus: Antivascular activity in HUVEC assessed as inhibition of endothelial cell migration to tumor site at 5 nM after 24 hrs by wound-healing assay. The data set is classed as functional, cell-based. The following applies: Homo sapiens. In short, it runs like this: as §2
The subject of data set [10] is HUVEC. Kind of data set: Antivascular activity in HUVEC assessed as distruption of capillary like tube formation at 5 to 25 nM after 1 hr by matrigel assay. Conditions: Homo sapiens. The data set is classed as functional, cell-based. The gist of the method:
(§3)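 Tube-disruption assay: HUVECs (passages 1–6) plated on gelled Matrigel and allowed 6 h to form capillary-like networks. Compound then added to the preformed networks for 1 or 3 h. Five fields per well photographed. Area covered, total network length, mesh number and branching points measured as percent change from complete-medium controls. Three independent experiments.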

In data set [11] the test system is HUVEC. The data set can be described thus: Antivascular activity in HUVEC assessed as distruption of capillary like tube formation at 5 to 25 nM after 3 hrs by matrigel assay. Conditions: Homo sapiens. The class given is functional, cell-based. The gist of the method:
as §3

The subject of data set [12] is HUVEC. Kind of data set: Cytotoxicity against HUVEC cells at 5 to 25 nM. The class given is cell-based. Conditions: human, 0.025 µM.
In data set [13] the test system is Chorioallantoic membrane. Kind of data set: Induction of blood vessel formation in chick embryo chorioallantoic membrane (CAM) at 100 pmol/egg. The data set is classed as functional, tissue-based. The following applies: Gallus gallus.
Data set [14] concerns Chorioallantoic membrane. Kind of data set: Antivascular activity in chick embryo chorioallantoic membrane (CAM) assessed as inhibition of FGF-induced blood vessel formation at 1 pmol/egg by microscopically measured on day 11. The class given is functional, tissue-based. The following applies: Gallus gallus. In short, it runs like this: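 CAM assay: alginate sponges carrying FGF plus compound (0.1–1.0 pmol per pellet) grafted onto the CAM of fertilized chicken eggs on day 11 of development. Blood vessels converging toward the implant counted under a stereomicroscope at 5× after 72 h (day 14). At least six eggs per group.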

Data set [15] in a line: Antivascular activity in mouse B16-BL6 cells allografted in C57/BL6 mouse assessed as reduction blood vessel formation in tumor measured at 30 mg/kg, ip after 24 hrs. The following applies: route intraperitoneal. The data set is classed as functional. In short, it runs like this:
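C57BL/6 mice (6 weeks old) given 10^5 BL6-B16 melanoma cells s.c. in the dorsolateral flank in PBS. At 300 mm3 tumor volume, single i.p. dose of 30 mg/kg in DMSO. Tumors harvested 24 h later, frozen in OCT and cut into 4–5 μm sections. CD31-positive vessels counted in 5 fields per section (40× objective). Five mice per group.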

For data set [16], the system named is HeLa. Kind of data set: Induction of apoptosis in human HeLa cells assessed as reduction in Mcl-1 expression at 100 to 250 nM after 48 hrs by Western blotting analysis.

Data on two compounds can be found in ChEMBL document CHEMBL3425408, “Design, synthesis, in vitro, and in vivo anticancer and antiangiogenic activity of novel 3-arylaminobenzofuran derivatives targeting the colchicine site on tubulin” (J Med Chem, 2015).

Calls of active or inactive are those of the source. The calls are words filed in the database; no cut-off is given here.

In the case of `COC(=O)c1oc2cc(OC)ccc2c1Nc1cc(OC)c(OC)c(OC)c1`, the IC50 with HeLa [1] was 2 nM; in the data set with A549, 9 nM; in data set [2], 5 nM; in the data set with HUVEC [3], 750 nM; on Tubulin, 1100 nM. The Activity entry in the data set with Jurkat was “Dose-dependent effect”; in the data set on HeLa [4], “tde”; with HeLa [5], “Dose-dependent effect”; in the data set with HUVEC [12], “Non-toxic”. Besides, the outcome in the data set on Mus musculus [6], with HUVEC [8], in the data set with HUVEC [9], in the data set with HUVEC [10], in the data set with HUVEC [11] and with HeLa [16] was Active. Besides, the outcome in the data set with Mus musculus [7] and with Chorioallantoic membrane [13] was inactive. In the data set on Chorioallantoic membrane [14], the inhibition result was “Active”. For the same compound, the inhibition in vivo at 30 mg/kg in [15] worked out at 20%.
For the compound `CCOC(=O)c1oc2cc(OC)ccc2c1Nc1cc(OC)c(OC)c(OC)c1`, the IC50 is 13 nM in the data set with HeLa [1]; 36 nM with A549; 24 nM in [2]; 220 nM with HUVEC [3]; 1500 nM against Tubulin. For the same compound, the figures for the Activity entry in the data set with Jurkat, in the data set on HeLa [4] and in the data set on HeLa [5] were “Dose-dependent effect”, “tde” and “Dose-dependent effect”, respectively. The result in the data set with HeLa [16] was Active.

Usually IC50 stands for the point on the concentration scale where inhibition reaches its midpoint. For orientation: inhibition in vivo means the change of the read-out against control, counted positive when it falls.
